From ChEMBL document CHEMBL4477212 (J Med Chem, 2016)
≈ marks a conversion by molar mass, not a printed value.

Experiments:
[1] = tested on: Human immunodeficiency virus 1; experiment: Antiviral activity against HIV1 3B infected in human CEM-SS cells assessed as reduction of virus-induced cytopathic effect at 10 uM after 6 days by MTS assay; format: functional; parameters: scale not given: the % may be the effect or the level left
Method in brief: (§1)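 Single-concentration screen (10 μM) in CEM-SS cells infected with pre-titered HIV-1 IIIB, sized so virus control wells lose 70–95% viability. Incubation was 6 days and read-out was by MTS. Percent CPE reduction was calculated against virus control wells (cells plus virus). Percent viability was calculated against cell-only control wells. Plates included compound toxicity and colorimetric controls, and AZT as positive control.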

CEM-SS [2] = experiment: Cytotoxicity against human CEM-SS cells assessed as cell viability at 10 uM after 6 days by MTS assay; format: cell-based; details: 144 h; method in brief: as §1
[3] = biological target: Human immunodeficiency virus type 1 integrase (Human immunodeficiency virus 1, UniProt Q7ZJM1); experiment: Inhibition of HIV1 recombinant integrase expressed in Escherichia coli using [32P]-labeled oligonucleotide as substrate after 60 mins by strand transfer activity assay
Human immunodeficiency virus type 1 integrase, sequence (Q7ZJM1 whole entry): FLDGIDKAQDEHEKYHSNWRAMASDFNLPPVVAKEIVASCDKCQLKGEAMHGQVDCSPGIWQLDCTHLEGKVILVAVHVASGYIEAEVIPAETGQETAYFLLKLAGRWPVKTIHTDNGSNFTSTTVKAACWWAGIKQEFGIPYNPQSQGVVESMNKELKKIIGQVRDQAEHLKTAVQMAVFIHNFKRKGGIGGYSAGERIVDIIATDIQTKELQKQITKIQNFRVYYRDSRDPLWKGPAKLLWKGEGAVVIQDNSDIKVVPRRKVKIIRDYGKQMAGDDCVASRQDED

[4] = tested on: Human immunodeficiency virus 1; experiment: Antiviral activity against HIV1 3B infected in human CEM-SS cells assessed as reduction of virus-induced cytopathic effect after 6 days by MTS assay; format: functional, organism-based; details: Human immunodeficiency virus 1, 3B, 144 h
CEM-SS [5] = experiment: Cytotoxicity against human CEM-SS cells assessed as cell death after 6 days by MTS assay; format: cell-based; details: 144 h
Method in brief: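 Dose-response format in CEM-SS cells exposed to compound alone (toxicity control wells) alongside the HIV-1 IIIB cytoprotection plates. Incubation was 6 days and viability was measured by MTS. CC50 is the concentration giving 50% cell death, determined from the dose-response data.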

[6] = Therapeutic index, ratio of CC50 for human CEM-SS cells to EC50 for HIV1 3B infected in human CEM-SS cells; format: toxicity, cell-based; details: read-out: Ratio CC50/EC50
[7] = tested on: Human immunodeficiency virus 1; experiment: Antiviral activity against HIV1 infected in human P4R5 cells assessed as reduction of virus replication preincubated with cells for 24 hrs followed by viral infection for 48 hrs by 4-methylumbelliferylgalactoside-based MAGI assay; format: functional, organism-based
[8] = biological target: Human immunodeficiency virus type 1 reverse transcriptase (Human immunodeficiency virus 1, UniProt Q72547); experiment: Inhibition of RNase H activity of full length HIV1 reverse transcriptase using RNA-DNA duplex HTS-1 substrate
[9] = Aqueous solubility of the compound in DPBS; format: physicochemical; details: buffer
[10] = Half life of the compound in DPBS; format: physicochemical
[11] = Half life in human plasma; format: ADME, cell-free
[12] = Half life in mouse plasma; format: ADME, cell-free
[13] = Plasma protein binding in human; format: ADME, cell-free
[14] = Plasma protein binding in mouse; format: ADME, cell-free
[15] = Intrinsic clearance in human liver microsomes during phase 1 measured per mg of protein; format: ADME, Microsome
[16] = Intrinsic clearance in mouse liver microsomes assessed as glucuronidation during phase 2 measured per mg of protein; format: ADME, Microsome
[17] = Intrinsic clearance in human liver microsomes assessed as glucuronidation during phase 2 measured per mg of protein
[18] = tested on: Human immunodeficiency virus 1; experiment: Fold resistance, ratio of EC50 for raltegravir-resistant HIV1 1556-1 expressing integrase Y143C mutant to EC50 for HIV1 expressing wild-type integrase; format: functional
[19] = tested on: Human immunodeficiency virus 1; experiment: Fold resistance, ratio of EC50 for raltegravir-resistant HIV1 4736-2 expressing integrase N155H mutant to EC50 for HIV1 expressing wild-type integrase; format: functional
[20] = tested on: Human immunodeficiency virus 1; experiment: Fold resistance, ratio of EC50 for raltegravir-resistant HIV1 8070-1 expressing integrase G140S/Y143H/Q148H mutant to EC50 for HIV1 expressing wild-type integrase; format: functional
[21] = tested on: Human immunodeficiency virus 1; experiment: Fold resistance, ratio of EC50 for raltegravir-resistant HIV1 8070-2 expressing integrase G140S/Q148H mutant to EC50 for HIV1 expressing wild-type integrase; format: functional

O=C(NCc1ccccc1)c1c(Nc2ccccc2)[nH]c(=O)n(O)c1=O
Activity [1]: 0% | Activity (CEM-SS [2]): 21% | IC50 [3]: > 100000 nM

O=C(NCc1ccccc1)c1c(Nc2ccc(-c3ccccc3)cc2)[nH]c(=O)n(O)c1=O
Activity [1]: 0% | Activity (CEM-SS [2]): 13% | IC50 [3]: > 100000 nM

CCNc1[nH]c(=O)n(O)c(=O)c1C(=O)NCCc1ccccc1
Activity [1]: 99% | Activity (CEM-SS [2]): 87% | IC50 [3]: 100 nM

CCCNc1[nH]c(=O)n(O)c(=O)c1C(=O)NCc1cccc(Cl)c1F
Activity [1]: 33% | Activity (CEM-SS [2]): 48% | IC50 [3]: 58 nM

Nc1[nH]c(=O)n(O)c(=O)c1C(=O)NCc1ccccc1
Activity [1]: 99% | Activity (CEM-SS [2]): 100% | IC50 [3]: 900 nM

CCNc1[nH]c(=O)n(O)c(=O)c1C(N)=O
IC50 [3]: > 100000 nM

CCNc1[nH]c(=O)n(O)c(=O)c1C(=O)NCCCl
Activity [1]: 5.1% | Activity (CEM-SS [2]): 100% | IC50 [3]: > 100000 nM

CCNc1[nH]c(=O)n(O)c(=O)c1C(=O)NCc1cc(F)cc(F)c1
Activity [1]: 100% | Activity (CEM-SS [2]): 100% | IC50 [3]: 230 nM

CNc1[nH]c(=O)n(O)c(=O)c1C(=O)NCc1cccc(F)c1
Activity [1]: 100% | Activity (CEM-SS [2]): 95% | IC50 [3]: 250 nM

CNc1[nH]c(=O)n(O)c(=O)c1C(=O)NCc1ccccc1
Activity [1]: 100% | Activity (CEM-SS [2]): 98% | IC50 [3]: 80 nM | EC50 [4]: 830 nM | CC50 (CEM-SS [5]): 58000 nM | selectivity ratio [6]: 70 | EC50 [7]: 3700 nM | IC50 [8]: 61 nM | solubility [9]: 138 µM (≈ 40.1 µg/mL) | half-life [10]: > 24 h | t1/2 [11]: > 24 h | t1/2 [12]: > 24 h | PPB [13]: 99.2% | PPB [14]: 70.9% | CLH [15]: 0.8 µL/min/mg | CLH [16]: 500 µL/min/mg | CLH [17]: 51 µL/min

CNc1[nH]c(=O)n(O)c(=O)c1C(=O)NCc1cccc(Cl)c1F
Activity [1]: 100% | Activity (CEM-SS [2]): 100% | IC50 [3]: 110 nM

CCNc1[nH]c(=O)n(O)c(=O)c1C(=O)NCc1ccc(C)c(F)c1
Activity [1]: 100% | Activity (CEM-SS [2]): 100% | IC50 [3]: 51 nM | EC50 [4]: 150 nM | CC50 (CEM-SS [5]): 20000 nM | selectivity ratio [6]: 130 | EC50 [7]: 1300 nM | IC50 [8]: 20 nM | solubility [9]: 81 µM (≈ 27.2 µg/mL) | half-life [10]: > 24 h | t1/2 [11]: > 24 h | t1/2 [12]: > 24 h | PPB [13]: 98.9% | PPB [14]: 95.9% | CLH [15]: < 0.1 µL/min/mg | CLH [16]: 1342 µL/min/mg | CLH [17]: 357 µL/min

O=C(NCc1ccc(F)cc1)c1c2n(c(=O)n(O)c1=O)CCCN2
Activity [1]: 0% | Activity (CEM-SS [2]): 5.5% | IC50 [3]: 430 nM

CCNc1[nH]c(=O)n(O)c(=O)c1C(=O)NCc1ccc(F)cc1
Activity [1]: 100% | Activity (CEM-SS [2]): 99% | IC50 [3]: 49 nM | EC50 [4]: 33 nM | CC50 (CEM-SS [5]): 19000 nM | selectivity ratio [6]: 580 | EC50 [7]: 90 nM | IC50 [8]: 11 nM | solubility [9]: 150 µM (≈ 48.3 µg/mL) | half-life [10]: > 24 h | t1/2 [11]: > 24 h | t1/2 [12]: > 24 h | PPB [13]: 99.4% | PPB [14]: 86.5% | CLH [15]: < 0.1 µL/min/mg | CLH [16]: 1240 µL/min/mg

CCNc1[nH]c(=O)n(O)c(=O)c1C(=O)NCc1ccc(F)c(F)c1
Activity [1]: 100% | Activity (CEM-SS [2]): 100% | IC50 [3]: 77 nM | EC50 [4]: 49 nM | CC50 (CEM-SS [5]): 21000 nM | selectivity ratio [6]: 430 | EC50 [7]: 300 nM | IC50 [8]: 26 nM

CCNc1[nH]c(=O)n(O)c(=O)c1C(=O)NCc1cccc(Cl)c1F
Activity [1]: 100% | Activity (CEM-SS [2]): 100% | IC50 [3]: 21 nM | EC50 [4]: 15 nM | CC50 (CEM-SS [5]): 18000 nM | selectivity ratio [6]: 1200 | EC50 [7]: 300 nM | Ratio EC50 [18]: 0.4 | Ratio EC50 [19]: 2.4 | Ratio EC50 [20]: 6.3 | Ratio EC50 [21]: 13 | IC50 [8]: 29 nM | solubility [9]: 11 µM (≈ 3.92 µg/mL) | half-life [10]: > 24 h | t1/2 [11]: > 24 h | t1/2 [12]: > 24 h | PPB [13]: 98.4% | PPB [14]: 94% | CLH [15]: < 0.1 µL/min/mg | CLH [16]: 1065 µL/min/mg

CC(C)Nc1[nH]c(=O)n(O)c(=O)c1C(=O)NCc1ccccc1
Activity [1]: 98% | Activity (CEM-SS [2]): 90% | IC50 [3]: 150 nM

CNc1[nH]c(=O)n(O)c(=O)c1C(=O)NCc1ccc(F)cc1
Activity [1]: 100% | Activity (CEM-SS [2]): 89% | IC50 [3]: 110 nM

O=C(NCc1ccccc1)c1c(NC2CC2)[nH]c(=O)n(O)c1=O
Activity [1]: 98% | Activity (CEM-SS [2]): 91% | IC50 [3]: 210 nM

CCNc1[nH]c(=O)n(O)c(=O)c1C(=O)NCc1cc(F)ccc1F
Activity [1]: 92% | Activity (CEM-SS [2]): 87% | IC50 [3]: 68 nM

CCNc1[nH]c(=O)n(O)c(=O)c1C(=O)NCc1ccccc1
Activity [1]: 100% | Activity (CEM-SS [2]): 100% | IC50 [3]: 33 nM | EC50 [4]: 61 nM | CC50 (CEM-SS [5]): 23000 nM | selectivity ratio [6]: 380 | EC50 [7]: 300 nM | IC50 [8]: 42 nM | solubility [9]: 1091 µM (≈ 332 µg/mL) | half-life [10]: > 24 h | t1/2 [11]: > 24 h | t1/2 [12]: > 24 h | PPB [13]: 99.1% | PPB [14]: 83.9% | CLH [15]: < 0.1 µL/min/mg | CLH [16]: 732 µL/min/mg | CLH [17]: 355 µL/min

CCNc1[nH]c(=O)n(O)c(=O)c1C(=O)NCc1cc(F)ccc1Cl
Activity [1]: 62% | Activity (CEM-SS [2]): 73% | IC50 [3]: 95 nM

CCNc1[nH]c(=O)n(O)c(=O)c1C(=O)NCc1ccc(F)cc1F
Activity [1]: 100% | Activity (CEM-SS [2]): 92% | IC50 [3]: 48 to 68 nM | EC50 [4]: 32 nM | CC50 (CEM-SS [5]): 47000 nM | selectivity ratio [6]: 1500 | EC50 [7]: 70 nM | IC50 [8]: 10 nM

CCNc1[nH]c(=O)n(O)c(=O)c1C(=O)NCc1cccc(F)c1
Activity [1]: 100% | Activity (CEM-SS [2]): 90% | IC50 [3]: 68 nM

CC(C)(C)Nc1[nH]c(=O)n(O)c(=O)c1C(=O)NCc1ccccc1
Activity [1]: 0% | Activity (CEM-SS [2]): 17% | IC50 [3]: 81 nM

CCNc1[nH]c(=O)n(O)c(=O)c1C(=O)Oc1ccccc1
Activity [1]: 50% | Activity (CEM-SS [2]): 100% | IC50 [3]: > 100000 nM

CCNc1[nH]c(=O)n(O)c(=O)c1C(=O)NCc1ccc(Cl)c(F)c1
Activity [1]: 100% | Activity (CEM-SS [2]): 100% | IC50 [3]: 120 nM | EC50 [4]: 190 nM | CC50 (CEM-SS [5]): 19000 nM | EC50 [7]: 800 nM | IC50 [8]: 22 nM

CCNc1c(C(=O)NCc2ccc(F)cc2)c(=O)n(O)c(=O)n1C
Activity [1]: 6.5% | Activity (CEM-SS [2]): 10% | IC50 [3]: > 100000 nM

CCNc1[nH]c(=O)n(O)c(=O)c1C(=O)Nc1ccccc1
Activity [1]: 11% | Activity (CEM-SS [2]): 27% | IC50 [3]: 35000 nM

CCCNc1[nH]c(=O)n(O)c(=O)c1C(=O)NCc1ccccc1
Activity [1]: 100% | Activity (CEM-SS [2]): 97% | IC50 [3]: 66 nM

Cc1cn([C@H]2C[C@H](N=[N+]=[N-])[C@@H](CO)O2)c(=O)[nH]c1=O [ZIDOVUDINE]
Ratio EC50 [18]: 1.4 | Ratio EC50 [19]: 0.7 | Ratio EC50 [20]: 0.9 | Ratio EC50 [21]: 0.5
